Assay [1] deals with Serine/threonine-protein kinase MRCK beta (Homo sapiens) (UniProt Q9Y5S2). Put plainly: Inhibition of human recombinant MRCKb at 40 nM related to control ULK1.
For assay [2], the target named is T1, Mitogen-activated protein kinase 13 (Homo sapiens) (UniProt O15264).
T1 sequence (whole entry): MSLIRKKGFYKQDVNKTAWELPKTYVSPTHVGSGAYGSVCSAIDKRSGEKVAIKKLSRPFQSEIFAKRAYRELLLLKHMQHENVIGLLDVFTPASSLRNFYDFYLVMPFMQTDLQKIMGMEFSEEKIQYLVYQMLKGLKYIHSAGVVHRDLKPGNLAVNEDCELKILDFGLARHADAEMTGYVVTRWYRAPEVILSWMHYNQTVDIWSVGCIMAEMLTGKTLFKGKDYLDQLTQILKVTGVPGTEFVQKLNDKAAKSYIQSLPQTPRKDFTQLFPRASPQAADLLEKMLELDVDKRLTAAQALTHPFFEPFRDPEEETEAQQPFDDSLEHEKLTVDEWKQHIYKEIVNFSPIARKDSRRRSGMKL
As to the kind of experiment: Inhibition of human recombinant p38delta at 40 nM in presence of ATP by radiometric assay relative to control.

The target of assay [3] is MAP/microtubule affinity-regulating kinase 3 (Homo sapiens) (UniProt P27448). As to the kind of experiment: Inhibition of human recombinant MARK3 at 40 nM in presence of ATP by radiometric assay relative to control.
Assay [4] addresses Serine/threonine-protein kinase MARK2 (Homo sapiens) (UniProt Q7KZI7). Put plainly: Inhibition of human recombinant MARK2 at 40 nM in presence of ATP by radiometric assay relative to control.
Assay [5] addresses RAC-beta serine/threonine-protein kinase (Homo sapiens) (UniProt P31751). As to the kind of experiment: Inhibition of human recombinant AKT2 at 40 nM related to control ULK1. The essentials: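 Radiometric activity assays in a panel of 327 human recombinant kinases, each run in duplicate at one inhibitor concentration. Activity remaining is expressed as percent of vehicle control, and percent inhibition is calculated as 100% minus percent activity remaining.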

Assay [6] concerns the target Serine/threonine-protein kinase 38-like (Homo sapiens) (UniProt Q9Y2H1). Put plainly: Inhibition of human recombinant NDR2 at 40 nM in presence of ATP by radiometric assay relative to control.
For assay [7], the target named is Serine/threonine-protein kinase 32C (Homo sapiens) (UniProt Q86UX6). Put plainly: Inhibition of human recombinant YANK3 at 40 nM related to control ULK1.
Sequence of Serine/threonine-protein kinase 32C (Homo sapiens) (Q86UX6 whole entry): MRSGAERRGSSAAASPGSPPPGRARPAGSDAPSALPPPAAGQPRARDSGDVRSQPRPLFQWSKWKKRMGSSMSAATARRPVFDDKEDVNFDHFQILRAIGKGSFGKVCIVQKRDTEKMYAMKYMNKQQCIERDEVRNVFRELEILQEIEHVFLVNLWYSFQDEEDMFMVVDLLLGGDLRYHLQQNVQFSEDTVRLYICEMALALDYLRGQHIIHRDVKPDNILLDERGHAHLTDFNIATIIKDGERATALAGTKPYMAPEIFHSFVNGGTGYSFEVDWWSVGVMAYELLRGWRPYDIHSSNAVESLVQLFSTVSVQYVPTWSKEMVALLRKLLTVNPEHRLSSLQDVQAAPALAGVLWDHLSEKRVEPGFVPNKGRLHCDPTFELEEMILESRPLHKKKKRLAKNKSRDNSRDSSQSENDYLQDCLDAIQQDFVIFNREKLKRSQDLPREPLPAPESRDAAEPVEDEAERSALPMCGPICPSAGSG
Assay [8] concerns the target Dual specificity mitogen-activated protein kinase kinase 1 (Homo sapiens) (UniProt Q02750). As to the kind of experiment: Inhibition of human recombinant MAP2K1 at 500 nM related to control ULK1.
The target of assay [9] is Ribosomal protein S6 kinase alpha-6 (Homo sapiens) (UniProt Q9UK32). Put plainly: Inhibition of human recombinant RSK4 at 500 nM related to control ULK1.
The target of assay [10] is RAC-gamma serine/threonine-protein kinase (Homo sapiens) (UniProt Q9Y243). As to the kind of experiment: Inhibition of human recombinant AKT3 at 500 nM in presence of ATP by radiometric assay relative to control. The essentials: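 Panel of 327 recombinant human kinases in radiometric activity assays, each screened in duplicate at a single inhibitor concentration; percent activity remaining relative to vehicle control, percent inhibition taken as 100 minus activity remaining.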
Sequence of RAC-gamma serine/threonine-protein kinase (Homo sapiens) (Q9Y243 whole entry): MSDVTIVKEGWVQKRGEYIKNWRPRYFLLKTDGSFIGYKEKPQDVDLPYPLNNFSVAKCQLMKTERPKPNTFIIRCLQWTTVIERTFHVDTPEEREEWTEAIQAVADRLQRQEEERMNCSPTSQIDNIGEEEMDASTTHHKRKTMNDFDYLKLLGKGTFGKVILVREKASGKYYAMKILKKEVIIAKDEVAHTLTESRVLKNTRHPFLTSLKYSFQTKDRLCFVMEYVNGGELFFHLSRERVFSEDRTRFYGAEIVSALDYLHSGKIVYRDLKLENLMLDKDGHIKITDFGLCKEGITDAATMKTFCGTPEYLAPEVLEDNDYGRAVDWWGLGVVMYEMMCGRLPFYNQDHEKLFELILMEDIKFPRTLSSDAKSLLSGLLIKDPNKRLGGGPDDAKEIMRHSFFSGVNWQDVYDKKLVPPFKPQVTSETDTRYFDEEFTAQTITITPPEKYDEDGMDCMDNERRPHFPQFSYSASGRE

The target in assay [11] is Tyrosine-protein kinase SYK (Homo sapiens) (UniProt P43405). Put plainly: Inhibition of human recombinant SYK at 500 nM in presence of ATP by radiometric assay relative to control.
Assay [12] deals with Cyclin-dependent kinase 5 (Homo sapiens) (UniProt Q00535). Put plainly: Inhibition of human recombinant CDK5 at 500 nM related to control ULK1.
Assay [13] has as its target Receptor tyrosine-protein kinase erbB-2 (Homo sapiens) (UniProt P04626). As to the kind of experiment: Inhibition of human recombinant ErbB2 at 500 nM in presence of ATP by radiometric assay relative to control.
The target of assay [14] is Protein kinase C delta type (Homo sapiens) (UniProt Q05655). As to the kind of experiment: Inhibition of human recombinant PKCd at 15 nM in presence of ATP by radiometric assay relative to control.
Sequence of Protein kinase C delta type (Homo sapiens) (Q05655 whole entry, looked up): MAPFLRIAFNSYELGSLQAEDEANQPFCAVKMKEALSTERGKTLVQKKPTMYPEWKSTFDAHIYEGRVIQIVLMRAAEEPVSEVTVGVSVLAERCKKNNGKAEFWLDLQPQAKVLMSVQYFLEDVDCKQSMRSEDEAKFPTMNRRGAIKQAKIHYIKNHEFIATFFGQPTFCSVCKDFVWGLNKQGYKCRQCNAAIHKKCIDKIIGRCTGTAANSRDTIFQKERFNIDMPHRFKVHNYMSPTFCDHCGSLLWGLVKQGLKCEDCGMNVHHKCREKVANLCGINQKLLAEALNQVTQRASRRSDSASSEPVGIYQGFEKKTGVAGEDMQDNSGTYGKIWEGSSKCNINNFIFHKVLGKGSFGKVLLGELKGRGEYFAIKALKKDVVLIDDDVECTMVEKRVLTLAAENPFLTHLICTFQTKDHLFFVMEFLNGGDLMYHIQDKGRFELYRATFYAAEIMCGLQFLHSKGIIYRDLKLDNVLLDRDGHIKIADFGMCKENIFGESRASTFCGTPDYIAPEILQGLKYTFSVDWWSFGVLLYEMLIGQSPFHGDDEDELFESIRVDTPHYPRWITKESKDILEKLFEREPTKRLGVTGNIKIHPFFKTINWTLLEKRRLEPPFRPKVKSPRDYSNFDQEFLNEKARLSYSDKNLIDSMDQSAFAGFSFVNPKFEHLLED
In assay [15] the target is Tyrosine-protein kinase Fer (Homo sapiens) (UniProt P16591). As to the kind of experiment: Inhibition of human recombinant FER at 15 nM related to control ULK1.
For assay [16], the target named is RAC-gamma serine/threonine-protein kinase (Homo sapiens) (UniProt Q9Y243). Put plainly: Inhibition of human recombinant AKT3 at 15 nM related to control ULK1.
In assay [17] the target is T2, Tyrosine-protein kinase TXK (Homo sapiens) (UniProt P42681).
T2 sequence (whole entry): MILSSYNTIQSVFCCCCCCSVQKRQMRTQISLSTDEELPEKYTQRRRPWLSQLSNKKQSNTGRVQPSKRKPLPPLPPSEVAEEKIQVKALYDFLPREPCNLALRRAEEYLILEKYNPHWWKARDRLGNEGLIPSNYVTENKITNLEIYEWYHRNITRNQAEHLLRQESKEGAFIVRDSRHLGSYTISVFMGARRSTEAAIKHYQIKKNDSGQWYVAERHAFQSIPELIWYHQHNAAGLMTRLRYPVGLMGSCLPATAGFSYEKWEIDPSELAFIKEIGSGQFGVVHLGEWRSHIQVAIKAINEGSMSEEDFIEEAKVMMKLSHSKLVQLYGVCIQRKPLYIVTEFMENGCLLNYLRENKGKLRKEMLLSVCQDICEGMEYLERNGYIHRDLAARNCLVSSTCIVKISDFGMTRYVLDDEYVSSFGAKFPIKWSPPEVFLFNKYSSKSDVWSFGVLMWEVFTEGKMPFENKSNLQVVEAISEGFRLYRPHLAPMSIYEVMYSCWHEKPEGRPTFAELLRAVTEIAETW
As to the kind of experiment: Inhibition of human recombinant TXK at 15 nM related to control ULK1.

The target of assay [18] is SRSF protein kinase 2 (Homo sapiens) (UniProt P78362). Put plainly: Inhibition of human recombinant SRPK2 at 15 nM related to control ULK1.
Sequence of SRSF protein kinase 2 (Homo sapiens) (P78362 whole entry, looked up): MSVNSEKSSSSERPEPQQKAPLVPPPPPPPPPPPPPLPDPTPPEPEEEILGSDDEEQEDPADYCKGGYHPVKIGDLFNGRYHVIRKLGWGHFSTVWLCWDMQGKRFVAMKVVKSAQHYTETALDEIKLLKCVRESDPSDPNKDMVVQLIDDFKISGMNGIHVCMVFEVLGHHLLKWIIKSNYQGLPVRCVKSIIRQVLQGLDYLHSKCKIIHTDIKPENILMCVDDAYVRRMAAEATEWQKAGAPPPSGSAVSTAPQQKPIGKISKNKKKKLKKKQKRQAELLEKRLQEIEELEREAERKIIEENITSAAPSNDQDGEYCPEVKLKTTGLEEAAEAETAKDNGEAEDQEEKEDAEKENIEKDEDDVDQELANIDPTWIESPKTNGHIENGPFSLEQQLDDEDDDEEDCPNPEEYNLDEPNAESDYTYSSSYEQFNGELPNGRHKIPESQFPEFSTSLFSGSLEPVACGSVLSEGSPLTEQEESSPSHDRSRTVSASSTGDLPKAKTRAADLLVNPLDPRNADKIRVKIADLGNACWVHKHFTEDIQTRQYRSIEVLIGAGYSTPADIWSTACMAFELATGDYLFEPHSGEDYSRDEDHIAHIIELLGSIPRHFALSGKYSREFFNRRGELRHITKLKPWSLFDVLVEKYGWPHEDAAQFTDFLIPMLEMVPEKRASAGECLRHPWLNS

From ChEMBL document CHEMBL5653631, “A Potent and Selective ULK1 Inhibitor Suppresses Autophagy and Sensitizes Cancer Cells to Nutrient Stress” (iScience, 2018) come the findings set out here.

Sequence of Serine/threonine-protein kinase 38-like (Homo sapiens) (Q9Y2H1 2-464 limits assumed): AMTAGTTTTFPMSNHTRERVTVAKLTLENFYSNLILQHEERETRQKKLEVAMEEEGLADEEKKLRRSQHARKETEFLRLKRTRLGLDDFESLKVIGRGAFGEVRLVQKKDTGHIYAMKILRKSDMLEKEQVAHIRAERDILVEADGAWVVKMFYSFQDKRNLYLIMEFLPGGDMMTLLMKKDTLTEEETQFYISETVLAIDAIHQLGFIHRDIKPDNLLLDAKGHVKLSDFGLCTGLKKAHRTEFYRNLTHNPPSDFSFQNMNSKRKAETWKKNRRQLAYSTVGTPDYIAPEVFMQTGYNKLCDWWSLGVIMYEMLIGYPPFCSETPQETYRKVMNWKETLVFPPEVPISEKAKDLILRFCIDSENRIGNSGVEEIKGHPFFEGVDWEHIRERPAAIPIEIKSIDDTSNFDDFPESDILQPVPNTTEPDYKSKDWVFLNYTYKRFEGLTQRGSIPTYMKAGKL
Sequence of RAC-beta serine/threonine-protein kinase (Homo sapiens) (P31751 whole entry): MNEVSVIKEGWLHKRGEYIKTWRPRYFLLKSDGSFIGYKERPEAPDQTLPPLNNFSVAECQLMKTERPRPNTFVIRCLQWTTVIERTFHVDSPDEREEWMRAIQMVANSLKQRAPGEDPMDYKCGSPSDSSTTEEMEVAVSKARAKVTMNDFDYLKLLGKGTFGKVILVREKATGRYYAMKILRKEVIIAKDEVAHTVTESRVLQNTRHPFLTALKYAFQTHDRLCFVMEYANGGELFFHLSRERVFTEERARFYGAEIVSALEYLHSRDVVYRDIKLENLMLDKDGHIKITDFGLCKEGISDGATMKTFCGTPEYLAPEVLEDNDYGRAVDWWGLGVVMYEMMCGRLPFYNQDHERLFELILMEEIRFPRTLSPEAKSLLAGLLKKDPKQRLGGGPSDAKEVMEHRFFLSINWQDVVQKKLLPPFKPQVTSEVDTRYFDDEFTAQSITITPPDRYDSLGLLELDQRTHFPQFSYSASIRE
Sequence of Receptor tyrosine-protein kinase erbB-2 (Homo sapiens) (P04626 whole entry): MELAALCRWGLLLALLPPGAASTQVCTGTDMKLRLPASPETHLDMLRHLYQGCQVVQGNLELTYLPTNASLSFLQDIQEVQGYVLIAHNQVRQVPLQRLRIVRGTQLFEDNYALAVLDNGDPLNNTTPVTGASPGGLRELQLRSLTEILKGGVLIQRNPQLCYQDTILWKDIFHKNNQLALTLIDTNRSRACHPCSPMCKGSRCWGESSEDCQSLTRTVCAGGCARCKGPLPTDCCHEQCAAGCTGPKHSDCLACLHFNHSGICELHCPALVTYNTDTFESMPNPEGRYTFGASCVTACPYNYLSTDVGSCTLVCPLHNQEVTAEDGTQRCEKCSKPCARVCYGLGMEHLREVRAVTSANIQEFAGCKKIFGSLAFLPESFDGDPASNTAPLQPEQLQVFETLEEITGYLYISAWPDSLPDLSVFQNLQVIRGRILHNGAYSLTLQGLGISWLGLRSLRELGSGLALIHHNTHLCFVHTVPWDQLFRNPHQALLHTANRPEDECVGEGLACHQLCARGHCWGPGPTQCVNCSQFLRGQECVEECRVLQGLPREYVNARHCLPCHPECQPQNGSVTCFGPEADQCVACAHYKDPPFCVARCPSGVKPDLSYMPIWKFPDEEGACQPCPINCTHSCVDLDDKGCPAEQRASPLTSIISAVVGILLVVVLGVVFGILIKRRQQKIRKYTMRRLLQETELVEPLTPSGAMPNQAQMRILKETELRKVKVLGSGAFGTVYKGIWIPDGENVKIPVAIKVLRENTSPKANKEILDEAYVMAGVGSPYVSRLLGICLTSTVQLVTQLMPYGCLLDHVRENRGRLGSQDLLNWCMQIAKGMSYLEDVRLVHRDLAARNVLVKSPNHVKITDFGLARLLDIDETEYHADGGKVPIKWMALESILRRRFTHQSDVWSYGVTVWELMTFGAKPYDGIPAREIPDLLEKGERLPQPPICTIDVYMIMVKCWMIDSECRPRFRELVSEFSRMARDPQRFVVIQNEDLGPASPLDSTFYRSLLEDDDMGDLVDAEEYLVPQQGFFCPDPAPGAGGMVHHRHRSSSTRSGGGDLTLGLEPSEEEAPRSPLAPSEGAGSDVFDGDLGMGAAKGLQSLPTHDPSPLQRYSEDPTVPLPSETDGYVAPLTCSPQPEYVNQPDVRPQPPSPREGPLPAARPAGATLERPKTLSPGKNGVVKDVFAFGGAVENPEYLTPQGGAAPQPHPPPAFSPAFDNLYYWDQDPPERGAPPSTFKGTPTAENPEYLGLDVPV
Sequence of Dual specificity mitogen-activated protein kinase kinase 1 (Homo sapiens) (Q02750 whole entry): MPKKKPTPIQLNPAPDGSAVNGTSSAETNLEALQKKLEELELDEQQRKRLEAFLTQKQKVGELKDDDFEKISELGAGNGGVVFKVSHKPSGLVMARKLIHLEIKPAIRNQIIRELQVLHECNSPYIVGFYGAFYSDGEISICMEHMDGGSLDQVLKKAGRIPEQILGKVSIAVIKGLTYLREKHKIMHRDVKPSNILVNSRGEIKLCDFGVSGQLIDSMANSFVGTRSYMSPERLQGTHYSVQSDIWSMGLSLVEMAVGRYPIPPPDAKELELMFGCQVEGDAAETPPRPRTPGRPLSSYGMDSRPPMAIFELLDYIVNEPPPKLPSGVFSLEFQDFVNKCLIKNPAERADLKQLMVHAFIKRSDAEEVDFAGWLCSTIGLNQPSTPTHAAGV

In the case of `O=C(N[C@@H](C1CC1)C(F)(F)F)c1cc(-c2cnn3cc(-c4ccc(F)cc4)cnc23)cs1`, the fold change (FC) came out at 0.07 in [1], 0.14 in assay [5] and 0.07 in [7]. Besides, the inhibition in assay [2] was 12%; in [3], 15%; in assay [4], 12%; in [6] it was 0%.
As for `CNC(=O)c1ccccc1Oc1nc(Nc2cc(OC)c(OC)c(OC)c2)ncc1Br`, the fold change (FC) in assay [8] was 0; in [9], 0.45; in assay [12], 0.77. Besides, the inhibition in [10] stood at 5%; in [11], 0%; in assay [13], 0%.
With `CC(C)[C@H](NC(=O)c1cc(-c2cnn3cc(-c4ccc(OCCN5CCCCC5)cc4)cnc23)cs1)C(F)(F)F`, the inhibition in assay [14] turned out to be 0%. Also, the fold change (FC) in [15] was 0; in [16] it was 0.09; in [17] it was 0.67; in assay [18] it was 0.
